# Where a chain is given by its changes, count along the chain named.
# Legend:
# [1] = AUC (0 to infinity) in mouse at 3 mg/kg, po by LC-MS method; type: ADME, organism-based; design: dose 3 mg/kg, route oral, time infinity; settings: in vivo
# Summary of the method: (§1)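 Single dose, 3 mg/kg, in mouse or rat. IV vehicle: DMSO:Tween 80:PEG-400:D5W 2:5:20:73 (v/v). PO vehicle: Phosol 53 MCT:PEG-400:Poloxamer 124:Cremophor RH40 40:20:20:20 (w/w). Acetonitrile protein precipitation, then LC-MS/MS in negative-ion MRM against an internal standard; LOQ ~20 ng/mL.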
# [2] = Lipophilicity, log D of the compound by HPLC method; type: physicochemical
# [3] = Permeability of the compound by PAMPA; type: ADME; settings: read-out: permeability
# [4] = Solubility of the compound by CLND method; type: physicochemical
# [5] = Intrinsic clearance in human microsomes; type: ADME, Microsome
# [6] = Intrinsic clearance in rat microsomes; type: ADME, Microsome
# [7] = biological target: T1, Nonstructural protein 5A (Hepatitis C virus) (UniProt Q5L478); assay: Inhibition of NS5A M28T mutant in HuH7 cell infected HCV genotype 1a H77 assessed as decrease in viral replication after 4 days by luciferase reporter gene assay relative to wild type protein; settings: Hepatitis C virus (isolate H77)
# T1 sequence (whole entry): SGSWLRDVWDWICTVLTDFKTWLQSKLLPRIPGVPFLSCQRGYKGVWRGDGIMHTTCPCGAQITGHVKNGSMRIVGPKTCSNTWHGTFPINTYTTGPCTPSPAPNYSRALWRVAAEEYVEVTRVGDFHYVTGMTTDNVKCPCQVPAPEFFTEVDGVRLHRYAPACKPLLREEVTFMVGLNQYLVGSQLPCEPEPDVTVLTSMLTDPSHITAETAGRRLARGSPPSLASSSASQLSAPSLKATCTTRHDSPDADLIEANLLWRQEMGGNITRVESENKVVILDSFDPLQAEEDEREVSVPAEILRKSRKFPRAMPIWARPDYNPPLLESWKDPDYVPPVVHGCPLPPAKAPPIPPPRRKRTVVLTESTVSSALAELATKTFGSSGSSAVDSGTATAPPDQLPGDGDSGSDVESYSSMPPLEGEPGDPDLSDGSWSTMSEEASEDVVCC
# Summary of the method: (§2)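 Stable subgenomic luciferase replicons in Huh-7 cells: genotype 1a-H77 carrying NS5A substitutions M28T, Q30E, Q30R, Y93C, Y93H or Y93N, tested alongside the wild-type replicon. Cells are incubated 4 days with compound in DMEM with 5% FBS. Luciferase read-out, EC50 by 4-parameter logistic fit, and fold change versus wild type.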
# [8] = biological target: T1, Nonstructural protein 5A (Hepatitis C virus); assay: Inhibition of NS5A Q30E mutant in HuH7 cell infected HCV genotype 1a H77 assessed as decrease in viral replication after 4 days by luciferase reporter gene assay relative to wild type protein; settings: Hepatitis C virus (isolate H77); summary of the method: as §2
# [9] = biological target: T1, Nonstructural protein 5A (Hepatitis C virus); assay: Inhibition of NS5A Q30R mutant in HuH7 cell infected HCV genotype 1a H77 assessed as decrease in viral replication after 4 days by luciferase reporter gene assay relative to wild type protein; settings: Hepatitis C virus (isolate H77); summary of the method: as §2
# [10] = test system: T2, Nonstructural protein 5A (Hepatitis C virus), Q5L478 [Y93C]; assay: Inhibition of NS5A Y93C mutant in HuH7 cell infected HCV genotype 1a H77 assessed as decrease in viral replication after 4 days by luciferase reporter gene assay relative to wild type protein; settings: Hepatitis C virus (isolate H77); summary of the method: as §2
# T2 sequence (whole entry): T1 sequence (whole entry) with Y93C
# [11] = test system: T3, Nonstructural protein 5A (Hepatitis C virus), Q5L478 [Y93H]; assay: Inhibition of NS5A Y93H mutant in HuH7 cell infected HCV genotype 1a H77 assessed as decrease in viral replication after 4 days by luciferase reporter gene assay relative to wild type protein; settings: Hepatitis C virus (isolate H77); summary of the method: as §2
# T3 sequence (whole entry): T1 sequence (whole entry) with Y93H
# [12] = test system: T4, Nonstructural protein 5A (Hepatitis C virus), Q5L478 [Y93N]; assay: Inhibition of NS5A Y93N mutant in HuH7 cell infected HCV genotype 1a H77 assessed as decrease in viral replication after 4 days by luciferase reporter gene assay relative to wild type protein; settings: Hepatitis C virus (isolate H77); summary of the method: as §2
# T4 sequence (whole entry): T1 sequence (whole entry) with Y93N
# [13] = test system: T3, Nonstructural protein 5A (Hepatitis C virus), Q5L478 [Y93H]; assay: Inhibition of NS5A Y93H mutant in HuH7 cell infected HCV genotype 1b Con1 assessed as decrease in viral replication after 4 days by luciferase reporter gene assay relative to wild type protein; settings: Hepatitis C virus (isolate Con1)
# Summary of the method: as §2, with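 “1b-Con1” for “1a-H77”, “NS5A” for “NS5A substitutions M28T, Q30E, Q30R, Y93C,”, “from a” for “by”, “expressed as” for “and”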
# [14] = Volume of distribution at steady state during terminal phase in mouse at 5 mg/kg, iv by LC-MS method; type: ADME, organism-based; settings: in vivo, read-out: Vbeta
# [15] = Volume of distribution at steady state in mouse at 5 mg/kg, iv by LC-MS method; type: ADME, organism-based; settings: in vivo, read-out: Vdss
# [16] = AUC (0 to infinity) in mouse at 5 mg/kg, iv by LC-MS method; type: ADME, organism-based; design: dose 5 mg/kg, time infinity, route intravenous; settings: in vivo
# [17] = Tmax in mouse at 5 mg/kg, po by LC-MS method; type: ADME, organism-based; settings: in vivo
# [18] = AUC (0 to infinity) in mouse at 5 mg/kg, po by LC-MS method; type: ADME, organism-based; design: dose 5 mg/kg, route oral, time infinity; settings: in vivo
# [19] = Half life in mouse at 3 mg/kg, iv by LC-MS method; type: ADME, organism-based; settings: in vivo; summary of the method: as §1
# [20] = Volume of distribution at steady state during terminal phase in mouse at 3 mg/kg, iv by LC-MS method; type: ADME, organism-based; settings: in vivo, read-out: Vbeta
# Summary of the method: (§3)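 Mice received a single 3 mg/kg IV dose in 2:5:20:73 (v/v) DMSO:Tween 80:PEG-400:D5W. Heparinized plasma taken at 0.1, 0.25, 0.5, 1, 2, 4, 6, 9, 12 and 24 h. Samples precipitated with acetonitrile and assayed by negative-ion MRM LC-MS. Quantified by unweighted linear regression of parent/internal-standard area ratio against spiked standards; LOQ ~20 ng/mL.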
# [21] = Volume of distribution at steady state in mouse at 3 mg/kg, iv by LC-MS method; type: ADME, organism-based; settings: in vivo, read-out: Vdss; summary of the method: as §3
# [22] = AUC (0 to infinity) in mouse at 3 mg/kg, iv by LC-MS method; type: ADME, organism-based; design: dose 3 mg/kg, route intravenous, time infinity; settings: in vivo; summary of the method: as §1
# [23] = Plasma clearance in mouse at 3 mg/kg, iv by LC-MS method; type: ADME, organism-based; summary of the method: as §1
# [24] = Half life in mouse at 3 mg/kg, po by LC-MS method; type: ADME, organism-based; settings: in vivo; summary of the method: as §1
# [25] = Tmax in mouse at 3 mg/kg, po by LC-MS method; type: ADME, organism-based; settings: in vivo
# [26] = Cmax in mouse at 3 mg/kg, po by LC-MS method; type: ADME, organism-based; design: dose 3 mg/kg, route oral; settings: in vivo; summary of the method: as §1
# [27] = Drug level in mouse at 3 mg/kg, po at 24 hrs by LC-MS method; type: ADME, organism-based; settings: in vivo, read-out: Drug uptake; summary of the method: as §1
# [28] = Oral bioavailability in mouse at 3 mg/kg by LC-MS method; type: ADME, organism-based; settings: in vivo; summary of the method: as §1
Compound,AUC(0-inf) [1],logD [2],Papp [3],solubility kinetic [4],CLint scaled [5],CLint scaled [6],Tmax [25],Cmax [26],concentration at 24 h [27],other results
COC(=O)N[C@H](C(=O)N1CCC[C@H]1c1nc2ccc([C@H]3CC[C@H](c4ccc5nc([C@@H]6CCCN6C(=O)[C@@H](NC(=O)OC)C(C)C)[nH]c5c4)N3c3ccc(N4CCOCC4)cc3)cc2[nH]1)C(C)C,2 ng·h/mL,3.2,0.73 ×10⁻⁶ cm/s,14.2 µM,113 mL/min/kg,108 mL/min/kg,–,–,–,–
COC(=O)N[C@H](C(=O)N1CCC[C@H]1c1nc2ccc([C@H]3CC[C@H](c4ccc5nc([C@@H]6CCCN6C(=O)[C@@H](NC(=O)OC)C(C)C)[nH]c5c4)N3c3ccc(C(C)(C)C)cc3)cc2[nH]1)C(C)C,–,5.3,0.14 ×10⁻⁶ cm/s,1.6 µM,122 mL/min/kg,167 mL/min/kg,–,–,–,fold change (FC) [7]: 4; fold change (FC) [8]: 61; fold change (FC) [9]: 14; fold change (FC) [10]: 7; fold change (FC) [11]: 216; fold change (FC) [12]: 510; fold change (FC) [13]: 2; Vd [14]: 1.11 L/kg; Vd [15]: 0.65 L/kg; AUC(0-inf) [16]: 13100 ng·h/mL; Tmax [17]: 1.67 h; AUC(0-inf) [18]: 1390 ng·h/mL
COC(=O)N[C@H](C(=O)N1CCC[C@H]1C(=O)Nc1ccc([C@@H]2CC[C@@H](c3ccc(NC(=O)[C@@H]4CCCN4C(=O)[C@@H](NC(=O)OC)C(C)C)cc3)N2c2ccc(C(C)(C)C)cc2)cc1)C(C)C [OMBITASVIR],11000 ng·h/mL,–,–,–,–,–,7 h,636 nM,205 nM,fold change (FC) [7]: 8960; fold change (FC) [9]: 800; fold change (FC) [10]: 1680; fold change (FC) [11]: 41400; fold change (FC) [12]: 66700; fold change (FC) [13]: 77; half-life [19]: 11 h; Vd [20]: 1.8 L/kg; Vd [21]: 1.67 L/kg; AUC(0-inf) [22]: 26400 ng·h/mL; clearance [23]: 1.83 mL/min/kg; half-life [24]: 11.7 h; bioavailability [28]: 41.7%
COC(=O)N[C@H](C(=O)N1CCC[C@H]1c1nc2cc([C@H]3CC[C@H](c4cc5nc([C@@H]6CCCN6C(=O)[C@@H](NC(=O)OC)C(C)C)[nH]c5cc4F)N3c3cc(F)c(N4CCC(c5ccccc5)CC4)c(F)c3)c(F)cc2[nH]1)C(C)C,14000 ng·h/mL,–,–,–,–,–,24 h,754 nM,754 nM,–
COC(=O)N[C@H](C(=O)N1CCC[C@H]1c1nc2ccc([C@H]3CC[C@H](c4ccc5nc([C@@H]6CCCN6C(=O)[C@@H](NC(=O)OC)C(C)C)[nH]c5c4)N3c3ccc(N4CCCCC4)c(F)c3)cc2[nH]1)C(C)C,2000 ng·h/mL,4.7,0.01 ×10⁻⁶ cm/s,2.5 µM,140 mL/min/kg,162 mL/min/kg,–,–,–,–
COC(=O)N[C@H](C(=O)N1CCC[C@H]1c1nc2ccc([C@H]3CC[C@H](c4ccc5nc([C@@H]6CCCN6C(=O)[C@@H](NC(=O)OC)C(C)C)[nH]c5c4)N3c3cc(Cl)c(N4CCCCC4)c(Cl)c3)cc2[nH]1)C(C)C,960 ng·h/mL,5.9,0.03 ×10⁻⁶ cm/s,< 0.6 µM,< 25 mL/min/kg,50 mL/min/kg,–,–,–,–
COC(=O)N[C@H](C(=O)N1CCC[C@H]1c1nc2cc(F)c([C@H]3CC[C@H](c4cc5[nH]c([C@@H]6CCCN6C(=O)[C@@H](NC(=O)OC)C(C)C)nc5cc4F)N3c3cc(F)c(N4CCC(c5ccc(F)cc5)CC4)c(F)c3)cc2[nH]1)C(C)C,26100 ng·h/mL,–,–,–,–,–,24 h,1710 nM,1710 nM,–

# Reference: ChEMBL document CHEMBL4177761, “Highlights of the Structure-Activity Relationships of Benzimidazole Linked Pyrrolidines Leading to the Discovery of the Hepatitis C Virus NS5A Inhibitor Pibrentasvir (ABT-530)” (J Med Chem, 2018)
